We go through 22 compounds from ChEMBL document CHEMBL1156777, “Synthesis and antiprotozoal activity of cationic 1,4-diphenyl-1H-1,2,3-triazoles” (J Med Chem, 2010).

In data set [1] the test system is Trypanosoma brucei rhodesiense. Kind of data set: Antitrypanosomal activity against Trypanosoma brucei rhodesiense STIB900 infected in NMRI mouse assessed as mean parasitemia relaps day at 5 mg/kg, ip. The data set is classed as functional. The note with it: route intraperitoneal. The method in brief: (§1)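 Female NMRI mice infected ip with 2 × 10⁴ STIB900 bloodstream forms. Groups of four dosed ip daily on days 3–6 postinfection; compounds in DMSO diluted with water to 10% final DMSO. Untreated infected controls. Tail-blood parasitaemia checked on days 7 and 10, twice weekly to day 30, then weekly to day 60. Relapse day recorded for mean relapse day; cure means parasite-free survival to day 60.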

In a further data set the test system is L6. Kind of data set: Cytotoxicity against rat L6 cells after 70 hrs by alamar blue assay. Format: cell-based. The note with it: L6, 70 h. The method in brief:
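Cells were exposed to serial dilutions for 70 h at 37 °C, 5% CO₂, then given resazurin for 2–3 h. IC50 came from sigmoidal curves; two independent runs in duplicate. Top concentration was 90 μg/mL, converted to μM by molecular weight.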
(The colour change of resazurin is a common sign of viable cells or microbes.)

Data set [2] in a line: Selectivity index, ratio of IC50 for rat L6 cells to IC50 for Trypanosoma brucei rhodesiense STIB900. The note with it: read-out: Ratio IC50. Format: toxicity, cell-based. The method in brief:
(§2)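 Each index is L6 IC50 divided by parasite IC50. L6 values are from the 70 h resazurin assay. T. b. rhodesiense STIB900 values are from the 70 h resazurin assay. P. falciparum K1 values are from erythrocytic-stage [³H]-hypoxanthine incorporation: 48 h drug exposure, then 24 h with label. L. donovani values are from the 72 h axenic amastigote CellTiter assay.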

The nature of data set [3]: Selectivity index, ratio of IC50 for rat L6 cells to IC50 for Plasmodium falciparum K1. Format: toxicity, cell-based. The note with it: read-out: Ratio IC50. The method in brief:
as §2

The test system of data set [4] is Trypanosoma brucei rhodesiense. Kind of data set: Antitrypanosomal activity against Trypanosoma brucei rhodesiense STIB900 after 70 hrs by alamar blue assay. Format: functional, organism-based. The note with it: STIB900, 70 h.
Data set [5] in a line: Selectivity index, ratio of IC50 for rat L6 cells to IC50 for Leishmania donovani MHOM/SD/62/1S-CL2D. Format: toxicity, cell-based. The note with it: read-out: Ratio IC50. The method in brief: as §2
The subject of the next data set is Plasmodium falciparum. The data set can be described thus: Antiplasmodial activity against chloroquine-resistant Plasmodium falciparum K1 infected in human erythrocytes after 48 hrs assessed as [3H]hypoxanthine incorporation by liquid scintillation counting. Format: functional, organism-based.
For another data set, the system named is Leishmania donovani. Kind of data set: Antileishmanial activity against Leishmania donovani MHOM/SD/62/1S-CL2D. Format: functional, organism-based. The method in brief: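 Axenic amastigotes (MHOM/SD/62/1S-CL2_D) adapted from promastigotes and grown in amastigote medium at 37 °C. 6 × 10⁴ parasites per well were exposed to 2-fold serial dilutions for 72 h at 37 °C in humidified 5% CO₂. Growth was read with tetrazolium CellTiter reagent as absorbance at 490 nm. IC50 came from a four-parameter dose–response fit; duplicate determinations were averaged.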

The subject of another data set is Mus musculus. Kind of data set: Toxicity in NMRI mouse infected with Trypanosoma brucei rhodesiense STIB900 assessed as survival at 5 mg/kg, ip after administered for 4 consecutive days from day 3 postinfection measured after 7 to 30 days. Format: organism-based. The arrangement: dose 5 mg/kg, route intraperitoneal. The note with it: in vivo. The method in brief:
as §1

SMILES strings stand for the structures.

Broadly, the IC50 is the concentration needed to halve the response being measured. Take `Cl.Cl.N=C(N)c1ccc(-c2cn(-c3cccc(C(=N)N)c3)nn2)cc1`: the Activity in [1] came to 18 days. For the same compound, the IC50 in the data set on L6 came out at 86000 nM; in data set [4], 6 nM; in the data set on Plasmodium falciparum, 4 nM; in the data set on Leishmania donovani, 17000 nM. The selectivity ratio in data set [2] turned out to be 14300; in data set [3], 21500; in [5] it was 5.

With `Cl.Cl.N=C(N)c1ccc(-n2cc(-c3cc(C(=N)N)ccc3O)nn2)cc1`, the 50% inhibitory concentration (IC50) with L6 was > 219000 nM; in [4], 6 nM; with Plasmodium falciparum it was 22 nM; with Leishmania donovani, > 50000 nM. In addition, the values for the selectivity ratio in [2] and in data set [3] were > 36500 and > 9960, respectively. For the same compound, in the data set on Mus musculus, the Activity entry is “Non-toxic”.

For `COc1ccc(C(=N)N)cc1-n1cc(-c2cccc(C(=N)N)c2)nn1.Cl.Cl`, the figures for the Activity (in data set [1]; in the data set on Mus musculus) were 17 days and “Toxic”, respectively. Also, the IC50 in the data set on L6 was > 224000 nM; in data set [4] it was 47 nM; with Plasmodium falciparum, 28 nM; with Leishmania donovani it was > 100000 nM. Besides, the selectivity ratio in data set [2] is > 4770; in data set [3] it was > 8000.

`COc1ccc(C2=NCCN2)cc1-c1cn(-c2ccc(C3=NCCN3)cc2)nn1.Cl.Cl`: the Activity was 26 days in data set [1] and “Toxic” with Mus musculus. Besides, the concentration for half-maximal inhibition (IC50) is > 188000 nM in the data set with L6, 21 nM in [4], 10 nM in the data set with Plasmodium falciparum and > 100000 nM in the data set on Leishmania donovani. For the same compound, the selectivity ratio in data set [2] was > 8950; in data set [3] it was > 18800.

Regarding `COc1ccc(C(=N)N)cc1-n1cc(-c2ccc(C(=N)N)cc2)nn1.Cl.Cl`, in [1], the Activity was 23 days. Further, the IC50 in the data set with L6 is > 201000 nM; in data set [4], 16 nM; with Plasmodium falciparum it was 17 nM; with Leishmania donovani, 31000 nM. Besides, the selectivity ratio in data set [2] was > 12600; in [3], > 11800; in [5] it was > 6.

Regarding `COc1ccc(C(=N)N)cc1-c1cn(-c2ccc(C(=N)N)cc2)nn1.Cl.Cl`, in data set [1], the Activity was 15.5 days. For the same compound, the concentration for half-maximal inhibition (IC50) in the data set with L6 is > 198000 nM; in data set [4] it was 8 nM; with Plasmodium falciparum, 7 nM; with Leishmania donovani it was 4300 nM. The selectivity ratio in data set [2] is > 24800; in data set [3], > 28300; in data set [5], > 46.

On to `CC(C)NC(=N)c1cccc(-n2cc(-c3ccc(C(=N)NC(C)C)cc3O)nn2)c1.Cl.Cl`, for which the Activity in [1] was 18 days. Moreover, the 50% inhibitory concentration (IC50) in the data set on L6 is > 175000 nM; in data set [4] it was 77 nM; with Plasmodium falciparum it was 49 nM; in the data set with Leishmania donovani, > 100000 nM. Moreover, the selectivity ratio in data set [2] is > 2270; in [3] it was > 3570.

With `Cl.Cl.N=C(N)c1cccc(-n2cc(-c3ccc(C(=N)N)cc3O)nn2)c1`, the Activity in data set [1] came out at 39 days. Besides, the IC50 was > 210000 nM with L6, 8 nM in [4], 7 nM with Plasmodium falciparum and 8000 nM in the data set with Leishmania donovani. In addition, the selectivity ratio was > 26200 in data set [2], > 30000 in data set [3] and > 26 in [5].

Take `COc1cc(C(=N)NC(C)C)ccc1-c1cn(-c2cccc(C(=N)NC(C)C)c2)nn1`: the 50% inhibitory concentration (IC50) with L6 is > 170000 nM; in data set [4], 703 nM; in the data set on Plasmodium falciparum it was 34 nM; with Leishmania donovani, 32000 nM. The results for the selectivity ratio in data set [2], in [3] and in data set [5] were > 242, > 5000 and > 5, respectively.

In the case of `CC(C)NC(=N)c1ccc(-c2cn(-c3ccc(C(=N)NC(C)C)cc3)nn2)cc1.Cl.Cl`, in data set [1], the Activity came out at 8 days. Moreover, the IC50 was > 183000 nM in the data set with L6, 201 nM in [4], 5 nM in the data set with Plasmodium falciparum and 25000 nM in the data set on Leishmania donovani. Besides, the figures for the selectivity ratio in data set [2], in [3] and in [5] were > 910, > 36600 and > 7, respectively.

For `Cl.Cl.N=C(N)c1ccc(-n2cc(-c3cccc(C(=N)N)c3)nn2)cc1`, in data set [1], the Activity was 17.33 days. For the same compound, the IC50 in the data set with L6 was determined as 8600 nM; in data set [4], 8 nM; in the data set with Plasmodium falciparum, 3 nM; in the data set on Leishmania donovani it was 12000 nM. The selectivity ratio in data set [2] is 1080; in data set [3], 2870; in [5] it was < 1.

As to `CC(C)NC(=N)c1ccc(-n2cc(-c3cc(C(=N)NC(C)C)ccc3O)nn2)cc1.Cl`, the figures for the Activity (in data set [1]; with Mus musculus) were 28.75 days and “Toxic”, respectively. In addition, the IC50 was > 179000 nM in the data set on L6, 116 nM in [4], 28 nM with Plasmodium falciparum and > 100000 nM in the data set on Leishmania donovani. In addition, the selectivity ratio in data set [2] is > 1540; in [3], > 6390.

In the case of `Cl.Cl.c1cc(-c2cn(-c3ccc(C4=NCCN4)cc3)nn2)ccc1C1=NCCN1`, the Activity is 8 days in data set [1] and “Toxic” in the data set on Mus musculus. Moreover, the IC50 in the data set with L6 is 101000 nM; in data set [4], 53 nM; in the data set with Plasmodium falciparum, 2 nM; with Leishmania donovani it was > 100000 nM. Further, the selectivity ratio was found to be 1910 in [2] and 50500 in data set [3].

For the compound `CC(C)NC(=N)c1ccc(-n2cc(-c3ccc(C(=N)NC(C)C)cc3O)nn2)cc1.Cl.Cl`, the IC50 in the data set with L6 is > 180000 nM; in data set [4], 37 nM; with Plasmodium falciparum it was 7 nM; with Leishmania donovani it was > 50000 nM. In addition, the selectivity ratio is > 4860 in data set [2] and > 25700 in [3]. In addition, the Activity result in the data set with Mus musculus is listed as “Non-toxic”.

With `c1cc(C2=NCCN2)cc(-c2cn(-c3cccc(C4=NCCN4)c3)nn2)c1`, the 50% inhibitory concentration (IC50) with L6 was > 197000 nM; in data set [4] it was 14100 nM; with Plasmodium falciparum it was 365 nM; with Leishmania donovani it was > 100000 nM. In addition, the selectivity ratio in data set [2] is > 14; in data set [3], > 540.

Take `CC(C)NC(=N)c1ccc(-c2cn(-c3ccc(C(=N)NC(C)C)cc3O)nn2)cc1`: the IC50 is > 178000 nM in the data set on L6, 1380 nM in data set [4], 800 nM in the data set on Plasmodium falciparum and > 100000 nM with Leishmania donovani. For the same compound, the values for the selectivity ratio in data set [2] and in [3] were > 129 and > 223, respectively.

Take `COc1cc(C(=N)N)ccc1-n1cc(-c2ccc(C(=N)N)cc2)nn1.Cl.Cl`: the Activity is 34 days in data set [1] and “Toxic” in the data set with Mus musculus. For the same compound, the IC50 is > 183000 nM in the data set with L6, 38 nM in data set [4], 9 nM in the data set on Plasmodium falciparum and > 40000 nM in the data set with Leishmania donovani. The results for the selectivity ratio in data set [2] and in data set [3] were > 4820 and > 20300, respectively.

On to `CC(C)NC(=N)c1cccc(-c2cn(-c3ccc(C(=N)NC(C)C)cc3O)nn2)c1`, for which the IC50 in the data set on L6 was > 187000 nM; in data set [4], 18700 nM; with Plasmodium falciparum it was 1190 nM; in the data set with Leishmania donovani it was > 100000 nM. For the same compound, the selectivity ratio was > 10 in data set [2] and > 157 in [3].

With `Cl.Cl.N=C(N)c1cccc(-c2cn(-c3ccc(C(=N)N)cc3O)nn2)c1`, the Activity was 14 days in [1] and “Toxic” in the data set on Mus musculus. In addition, the half-inhibitory concentration (IC50) in the data set with L6 is > 209000 nM; in [4], 175 nM; with Leishmania donovani, > 100000 nM. Further, the selectivity ratio in [2] and in data set [3] was > 1190 in each case.

For the compound `CC(C)NC(=N)c1ccc(-n2cc(-c3cccc(C(=N)NC(C)C)c3)nn2)cc1`, the IC50 in the data set on L6 was > 190000 nM; in [4], 539 nM; with Plasmodium falciparum, 38 nM; in the data set on Leishmania donovani, > 100000 nM. In addition, the selectivity ratio is > 353 in data set [2] and > 5000 in data set [3].

As for `COc1cc(C(=N)N)ccc1-c1cn(-c2ccc(C(=N)N)cc2)nn1.Cl.Cl`, in [1], the Activity came to 60 days. Moreover, the IC50 came to 59400 nM in the data set with L6, 31 nM in data set [4], 2 nM in the data set with Plasmodium falciparum and 13000 nM in the data set on Leishmania donovani. Besides, the values for the selectivity ratio in data set [2], in data set [3] and in data set [5] were 1920, 29700 and 5, respectively.

As to `CC(C)NC(=N)c1ccc(-c2cn(-c3cccc(C(=N)NC(C)C)c3)nn2)cc1`, the IC50 with L6 turned out to be 193000 nM; in [4] it was 462 nM; with Plasmodium falciparum, 43 nM; in the data set on Leishmania donovani it was 58000 nM. Besides, the selectivity ratio in [2] was 418; in data set [3] it was 4490; in data set [5] it was 3.
